Shown are actives, neighbours in structure and some others; about 3.5% of the full set was active somewhere.
rRNA inh HTS: inhibits bacterial ribosomal RNA function over humanized ribosomes. GFP signal change (wild-type ribosome), % (no concentration beside the values). E. coli WT GFP vs humanized-ribosome RFP mutants, fluorescence, 24 h; hits give low values; DMSO median 0, no signal -100. 350,000 tested, 1.6% active;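 active = significant combined selectivity score with lowered wild-type GFP, culture density cut under 30%, mutant RFP and density less affected; inactive = any of these conditions unmet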
ERAP1 HTS inh: ERAP1 (human) enzyme inhibition; Q9NZ08; recombinant ERAP1, Leu-AMC fluorescence, 60 min; inhibition, % at 10.7 µM; 340,000 tested, 0.15% active; AID 652197;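 active = mean replicate inhibition of at least 30%, or all replicates individually reaching that 30% level; inactive = mean below 30% and not every replicate reaching it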;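 note: 0% = neutral control wells and 100% = L-leucinethiol positive control wells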
HIV Env fusion: blocks HIV Env-driven cell-cell fusion; HeLa-JRFL Env/CEM21 cell fusion, luciferase; 360,000 tested, 1.1% active; AID 651610; inhibition, % at 12.3 µM;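 active = mean replicate inhibition score of at least 50 and every replicate individually at or above 50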;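 note: 0% = plate neutral controls and 100% = maraviroc near 300 nM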
Cneo AK release: causes C. neoformans cell lysis. adenylate kinase release luminescence, 4 h; normalised: neutral wells 0, clomiphene wells 100. lysis activity, % at 15 µM. 360,000 tested, 0.2% active. AID 651654;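 active = mean lysis activity across replicates of at least 80%, whatever share of replicates individually reach that level; inactive = mean lysis activity below 80%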
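read-out = cell lysis signal | test system = log-phase Cryptococcus neoformans yeast cells | input = cells at 5 × 10^6 per mL | medium = fresh YPD growth medium | signal = luminescent adenylate kinase detection reagent | timing = 4 h at 37 °C static, read 1 h later | dosing = single dose | controls = Clomiphene as positive lysis control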
FGF22 binding: shifts melting point of recombinant human FGF22; 340,000 tested, 1.5% active; recombinant FGF22 thermal shift, SYPRO orange fluorescence; percent of sucrose octasulfate shift, DMSO zero; activity (Tm shift, normalised), % at 9.99 µM; AID 651658;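 active = mean Tm shift, scaled 0 neutral to 100 positive control, at about 1.3% or above, every replicate too, limit read from the data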
PGC1a acetyl inh: lowers PGC1a acetylation signal in U2OS cells | AlphaScreen anti-acetyl-lysine; with virally co-expressed GCN5 acetyltransferase | inhibition, % at 15.6 µM | 350,000 tested, 0.17% active | AID 651687;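 active = every replicate shows inhibition of at least 40%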;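 note: 0% = neutral control wells and 100% = positive control wells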
Starred values were filed as active, the others as inactive; [ ] = remark or other dose.

For Cc1cc(C)c(C(=O)/C=C/c2cccc3ccccc23)c(=O)[nH]1 the results were rRNA inh HTS 9.9, ERAP1 HTS inh -1.2, HIV Env fusion 11.0 and FGF22 binding 0.2.
Cc1ccc(-c2cccc(CN3CCN(C(C)C)C(CCO)C3)c2)o1 (stereo not given) was read as rRNA inh HTS 7.5, ERAP1 HTS inh 0.8, HIV Env fusion -2.2 and FGF22 binding 43.0*.
`O=C(Nc1ccccc1C(=O)O)/C(=C/c1ccc(Cl)cc1Cl)NC(=O)c1ccco1` gave rRNA inh HTS -32.0*, ERAP1 HTS inh -1.0, HIV Env fusion 13.2, Cneo AK release 2.3, FGF22 binding -0.5 and PGC1a acetyl inh -0.7.
For COc1ccc(CCN=C(N)C(C)c2ccccc2)cc1OC (stereo not given) the results were rRNA inh HTS 20.3, ERAP1 HTS inh 1.3, HIV Env fusion 23.2, Cneo AK release 1.6 and FGF22 binding -0.1.
`C/C(=N\NC(=O)C1COc2ccccc2O1)c1ccc(C)o1` (stereo not given) gave HIV Env fusion -48.0 and PGC1a acetyl inh 1.1.
`COc1cc(/C=C/C(=O)OCC(=O)NC(C)c2ccccc2)cc(OC)c1OC` (stereo not given) gave rRNA inh HTS -13.3*, ERAP1 HTS inh 1.9, HIV Env fusion 0.8, Cneo AK release -1.5, FGF22 binding 0.0 and PGC1a acetyl inh 11.4.
`CCc1cccc(NC(=O)CCc2c(C)nn(-c3ccc(N4CCCCC4)nn3)c2C)c1` gave rRNA inh HTS -32.3*, ERAP1 HTS inh -0.3, HIV Env fusion -14.5, Cneo AK release -0.5, FGF22 binding 0.0 and PGC1a acetyl inh 2.5.
`CCCNC(=O)N1CCC2(CC1)CN(C(=O)c1ccccc1)[C@@H](CO)c1[nH]c3cc(OC)ccc3c12` gave rRNA inh HTS 0.8, FGF22 binding 0.2 and PGC1a acetyl inh 8.7.
Screening CC(=O)c1cccc(N(CC(=O)NC2CCCCC2)C(=O)c2csnn2)c1 returned ERAP1 HTS inh -4.0, HIV Env fusion 2.9, Cneo AK release 0.3 and FGF22 binding 0.2.
For Cc1ccc(-n2c(-c3ccc(Cl)cc3)c[n+]3c2CCC3)cc1 the results were rRNA inh HTS -9.3, HIV Env fusion -13.2 and PGC1a acetyl inh -19.8.
`Fc1ccc(-[n+]2nc(Nc3ccccc3)sc2-c2c(Cl)cccc2Cl)cc1` gave rRNA inh HTS -40.5, ERAP1 HTS inh 2.6, HIV Env fusion -1.9, Cneo AK release 4.6, FGF22 binding -0.3 and PGC1a acetyl inh -1.8.
For O=C(c1ccc(Cl)cc1)N1CCc2c([nH]c3ccccc23)C1C(F)(F)F (stereo not given) the results were rRNA inh HTS -21.1*, ERAP1 HTS inh 5.2, HIV Env fusion 24.0, Cneo AK release 1.3, FGF22 binding -0.1 and PGC1a acetyl inh 9.7.
For COc1ccc(NS(=O)(=O)c2ccc(-c3ccccn3)s2)cc1 the results were ERAP1 HTS inh -5.5, HIV Env fusion 3.4, Cneo AK release 18.3, FGF22 binding -0.1 and PGC1a acetyl inh -15.0.
For CCCCn1nnc(N(C(=O)c2cccs2)C(=O)c2cccs2)n1 the results were rRNA inh HTS 6.3, ERAP1 HTS inh -6.0, HIV Env fusion -5.4, Cneo AK release 2.8, FGF22 binding 0.1 and PGC1a acetyl inh -1.3.
Cc1[nH]nc2c1C(c1ccc(Br)cc1)N(Cc1ccccc1)C2=O (stereo not given) was read as rRNA inh HTS -25.4*, ERAP1 HTS inh 5.6, HIV Env fusion -1.8 and FGF22 binding 0.0.
COc1ccccc1NC(=O)C(=O)N/N=C/c1ccc([N+](=O)[O-])s1 was read as rRNA inh HTS 1.5, ERAP1 HTS inh -2.7, HIV Env fusion -7.6, Cneo AK release -0.9 and FGF22 binding 44.2*.
